High-throughput results (PubChem BioAssay)
The full list was thinned out, with hits kept by preference.
bCat KO growth: beta-catenin-lacking colon tumor cell growth suppression; 1.5% of 140,000 active; viability, % at 10 µM; AID 818; HCT116 beta-catenin knockout viability, CellTiter-Glo, 60 h; active compounds read low;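 active means viability at or under a set limit, the compound median less 4 SD, cut at about 6% in these data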;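 further: 0% = Hyamine 1622 control at 20 µM and 100% = untreated cell control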
H69AR growth 86K: blocks growth of human H69AR lung tumor cells. H69AR lung tumor viability, ATP luminescence, 72 h; active compounds read low. viability, % at 10 µM. 6% of 85,000 active. AID 598;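 active means viability at or below 40%; inactive means viability above 40%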;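 further: multidrug resistant small cell line overexpressing MRP-1 efflux transporter; 100% = mean luminescence of untreated control wells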
Lung fibro prol: blocks proliferation of human lung fibroblasts; LL 47 human lung fibroblast viability, ATP luminescence; active compounds read low; viability, % at 10 µM; 1.1% of 85,000 active;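 active means viability at or below 50% in the single dose screen; inactive means viability above 50%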;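 further: compound exposure lasted 72 h before the ATP readout; 100% = median luminescence of untreated cell-only wells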
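Material: Human LL 47 lung fibroblast cells | Input: 1,150 cells/well | Buffer or medium: IMEM plus 15% FBS | Compound dosing: 0.1% DMSO in all compound wells | Times: Overnight cell rest, 72 h compound treatment at 37 °C | Signal: CellTiter-Glo luminescence measuring cellular ATP | Measure: % viability versus median cells-only luminescence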
HUVEC prolif 384: blocks proliferation of human endothelial cells; HUVEC proliferation, CellTiter-Glo luminescence, 72 h; active compounds read low; viability, % at 10 µM (by protocol); 1.1% of 86,000 active;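 active means viability at or below 30%; inactive means viability above 30%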;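 further: 100% = median luminescence of DMSO-only cell control wells on each plate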
PTEN del growth: PTEN-deleted cell growth suppression; HCT116 PTEN-null viability, CellTiter-Glo, 60 h; active compounds read low; viability, % at 10 µM; 1.2% of 140,000 active;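 active means viability at or below a set limit, 4 SD under the median of all tested compounds, cut at about 3.7% in these data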;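 further: PTEN knockout HCT116 line with beta catenin targeted HCT116 as companion control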
An asterisk follows results filed as active.

Screening CC(NC(=O)c1cccs1)c1nnc(SCc2ccc(Cl)cc2Cl)n1C (stereo unspecified) returned bCat KO growth 93.3 and PTEN del growth 93.8.
`CCOC(=O)c1c(NC(=O)CSc2n[nH]c(CNc3ccccc3)n2)sc(C)c1C` gave bCat KO growth 23.8, H69AR growth 86K 31.4*, Lung fibro prol 73.6, HUVEC prolif 384 45.8 and PTEN del growth 14.3.
Screening CCc1ccc2oc(-c3cc(N)ccc3O)nc2c1 returned bCat KO growth 61.2, H69AR growth 86K 31.9*, Lung fibro prol 67.7, HUVEC prolif 384 82.0 and PTEN del growth 34.4.
`COc1ccc(/C=N/Nc2cc(C)nc(-n3nc(C)cc3C)n2)c(OC)c1` gave bCat KO growth 2.6* and PTEN del growth 2.4*.
For CN(C(=O)c1cccc(Nc2ccc(-c3ccc4c(c3)OCCO4)nn2)c1)C1CCCCC1 the results were bCat KO growth 51.5, H69AR growth 86K 16.8*, Lung fibro prol 106.7, HUVEC prolif 384 51.0 and PTEN del growth 41.2.
N#Cc1cccc(Oc2ccc(-c3cnc4ccccc4n3)cc2)c1C#N was read as bCat KO growth 78.5 and PTEN del growth 69.7.
Screening CC(/C=N/Nc1nnc2c(n1)[nH]c1ccccc12)=C\c1ccco1 returned bCat KO growth 89.0, H69AR growth 86K 34.5*, Lung fibro prol 113.7, HUVEC prolif 384 97.5 and PTEN del growth 84.7.
`O=C(CSc1ncnc2c1oc1ccccc12)Nc1cccc(C(F)(F)F)c1` gave bCat KO growth 83.9, H69AR growth 86K 16.6*, Lung fibro prol 94.7, HUVEC prolif 384 45.5 and PTEN del growth 96.7.
Screening CN(C)CCNC(=O)c1coc(=O)c(Br)c1 returned bCat KO growth 87.5, H69AR growth 86K 64.3, Lung fibro prol 106.3, HUVEC prolif 384 111.7 and PTEN del growth 105.4.
CCOc1ccccc1NC(=O)c1cc(Cl)ccc1NC(=O)c1ccco1 was read as bCat KO growth 49.5, H69AR growth 86K 29.5*, Lung fibro prol 93.0, HUVEC prolif 384 50.4 and PTEN del growth 88.1.
`CCOc1ccc(OCC)c(-c2c(=O)n(OCc3ccccc3Br)c3ccccc3[n+]2[O-])c1` gave bCat KO growth 81.8 and PTEN del growth 84.9.
`O=C(COc1ccc2c(c1)CCC2)NCc1ccc(Cl)cc1` gave bCat KO growth 99.3 and PTEN del growth 99.3.
For O=C(NC1CCCCC1)C1CCC(CNS(=O)(=O)c2cccc3nsnc23)CC1 (stereo unspecified) the results were bCat KO growth 97.8, H69AR growth 86K 85.1, Lung fibro prol 96.5, HUVEC prolif 384 55.9 and PTEN del growth 99.2.
Screening COc1ccc(-c2cc(=O)n(-c3nc4ccccc4[nH]3)[nH]2)cc1 returned bCat KO growth 95.2, H69AR growth 86K 39.7*, Lung fibro prol 61.3, HUVEC prolif 384 10.0* and PTEN del growth 82.7.
`Cc1ccc(C(=O)Nc2ccccc2C(=O)NC(C(=O)O)C(C)C)cc1` (stereo unspecified) gave bCat KO growth 0.5*, H69AR growth 86K 94.1, Lung fibro prol 101.5, HUVEC prolif 384 92.6 and PTEN del growth 0.8*.
For OCCN1CCN(c2ncnc3c2sc2nc(N4CCOCC4)c4c(c23)CCC4)CC1 the results were bCat KO growth 65.6, H69AR growth 86K 98.4, Lung fibro prol 87.2, HUVEC prolif 384 79.9 and PTEN del growth 65.1.
Screening O=S(=O)(Nc1cc(Sc2cccc3cccnc23)c(O)c2ccccc12)c1ccc(F)cc1 returned bCat KO growth 1.3* and PTEN del growth 1.4*.
`COc1cc(CNn2cn[nH]c2=S)cc(Cl)c1OCc1ccccc1` gave bCat KO growth 101.2 and PTEN del growth 94.5.
Nc1nc(Nc2cccc(F)c2)nc2ccccc12 was read as bCat KO growth 69.8, H69AR growth 86K 35.6*, HUVEC prolif 384 74.3 and PTEN del growth 71.5.
`COC(=O)CSc1snnc1-c1ccc(Cl)cc1Cl` gave bCat KO growth 96.8, H69AR growth 86K 105.7, Lung fibro prol 100.8, HUVEC prolif 384 89.3 and PTEN del growth 103.7.
`N=c1cc(C2(O)CCCCC2)n2c(nc3ccccc32)s1` gave bCat KO growth 59.8, H69AR growth 86K 6.8*, Lung fibro prol 96.5, HUVEC prolif 384 65.0 and PTEN del growth 75.9.
CCc1ccc(NC(=O)CSc2nc3cc(C(=O)OC)ccc3c(=O)n2CC2CCCO2)cc1 (stereo unspecified) was read as bCat KO growth 48.4, H69AR growth 86K 3.5*, Lung fibro prol 36.3*, HUVEC prolif 384 48.4 and PTEN del growth 8.3.
`Clc1ccc(C(c2ccccc2)N2CCNCC2)cc1` (stereo unspecified) gave bCat KO growth 36.5, H69AR growth 86K 37.2*, Lung fibro prol 87.8, HUVEC prolif 384 82.8 and PTEN del growth 30.4.
CCOC(=O)c1cccc(-n2c(-c3ccc(OC)cc3)nc3nc4ccccc4nc32)c1 was read as bCat KO growth 38.1 and PTEN del growth 17.2.
`COc1cc(OC)cc(C(C(=O)NC2CCCCC2)N(C(=O)c2ccno2)c2ccccc2)c1` (stereo unspecified) gave bCat KO growth 87.8, H69AR growth 86K 73.4, Lung fibro prol 91.4, HUVEC prolif 384 86.6 and PTEN del growth 87.2.
Screening Cc1ccc2cc3c(NC(=O)c4ccco4)nn(CC(C)C)c3nc2c1 returned bCat KO growth 75.6, H69AR growth 86K 35.4*, Lung fibro prol 86.2, HUVEC prolif 384 51.9 and PTEN del growth 86.5.
`O=C(Cc1ccccc1)NCC(=O)OCC(=O)c1ccc(Cl)c([N+](=O)[O-])c1` gave bCat KO growth 86.8 and PTEN del growth 101.0.
COc1cccc(-c2nn(-c3ccccc3)cc2/C=C\C(=O)c2cccs2)c1 was read as bCat KO growth 9.6 and PTEN del growth 10.1.
For O=C1C(Cl)=C(Nc2ccccc2O)C(=O)N1c1ccccc1 the results were bCat KO growth 83.3, H69AR growth 86K 39.4*, Lung fibro prol 103.9, HUVEC prolif 384 90.9 and PTEN del growth 77.7.
Screening O=C(/C=C/c1ccc([N+](=O)[O-])cc1)NCc1cccnc1 returned bCat KO growth 96.8 and PTEN del growth 81.5.
`O=C(Nc1ccc(-c2nc3c(ccc4ccccc43)o2)cc1)c1ccco1` gave bCat KO growth 19.4, H69AR growth 86K 19.2*, Lung fibro prol 40.2*, HUVEC prolif 384 68.7 and PTEN del growth 16.3.
Cc1cnc(-c2nnc(N(C)C(=O)c3ccncc3)s2)cn1 was read as H69AR growth 86K 87.0, Lung fibro prol 108.5 and HUVEC prolif 384 95.1.
Screening CN(C)CCCN(C(=O)c1cc2ccccc2oc1=O)c1nc2c(F)cccc2s1 returned bCat KO growth 94.8 and PTEN del growth 113.5.
For CC1CCN(S(=O)(=O)c2ccc(S(=O)(=O)N3CCCN(Cc4ccccc4)C3)cc2)CC1 the results were H69AR growth 86K 80.4, Lung fibro prol 99.4 and HUVEC prolif 384 81.4.
COC(=O)c1nn2c(C(F)(F)F)cc(-c3ccc(Br)o3)nc2c1Br was read as H69AR growth 86K 33.2*, Lung fibro prol 58.4 and HUVEC prolif 384 93.5.
For CCNC(=O)NC(=O)C(C)Sc1nc2ccccc2n1CC(C)C (stereo unspecified) the results were bCat KO growth 90.2, H69AR growth 86K 91.7, Lung fibro prol 100.7, HUVEC prolif 384 106.9 and PTEN del growth 84.2.
For c1ccc(OCCOCCN2CCN(C(c3ccccc3)c3ccccc3)CC2)cc1 the results were bCat KO growth 52.0 and PTEN del growth 58.0.
Screening COc1ccc(-c2nc(NC(=O)C3CCN(c4nc5ccccc5o4)CC3)sc2C)cc1 returned bCat KO growth 47.1, H69AR growth 86K 31.9*, Lung fibro prol 85.6, HUVEC prolif 384 59.4 and PTEN del growth 33.5.
